The source of these data is ChEMBL document CHEMBL2157991, “Synthesis and pharmacological evaluation of 2,4-dinitroaryldithiocarbamate derivatives as novel monoacylglycerol lipase inhibitors” (J Med Chem, 2012).

As usually defined, the IC50 is the point on the concentration scale where inhibition reaches its midpoint.

One experiment has as its target T1, Monoglyceride lipase (Homo sapiens, UniProt Q99685).
T1 sequence (Q99685 whole entry): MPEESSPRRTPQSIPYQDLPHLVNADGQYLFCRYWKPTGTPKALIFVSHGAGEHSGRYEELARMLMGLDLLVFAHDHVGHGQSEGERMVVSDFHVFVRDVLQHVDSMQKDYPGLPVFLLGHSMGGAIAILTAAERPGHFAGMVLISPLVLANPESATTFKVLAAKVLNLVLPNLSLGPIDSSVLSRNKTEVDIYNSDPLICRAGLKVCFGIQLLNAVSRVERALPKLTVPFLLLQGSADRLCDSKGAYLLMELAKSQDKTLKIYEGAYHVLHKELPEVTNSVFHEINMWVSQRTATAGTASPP
Nature of the experiment: Inhibition of human recombinant MAGL using [3H]-2-OG as substrate after 10 mins by liquid scintillation counter. The gist of the method: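 Purified recombinant hMAGL (5 ng; Tris pH 8.0, 50 mM, 0.1% BSA) with inhibitor in DMSO and [3H]-2-OG (10 μM), 10 min at 37 °C; stopped with ice-cold methanol–chloroform, aqueous-phase radioactivity by liquid scintillation, no-enzyme blanks subtracted; pIC50 from dose–response, mean ± SEM of three experiments in duplicate.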

In experiment [1] the test system is T2, Monoglyceride lipase (Homo sapiens), Q99685 [C208A,C242A].
T2 sequence (whole entry): T1 sequence (Q99685 whole entry) with C208A, C242A
Nature of the experiment: Inhibition of human MAGL C208A/C242A mutant expressed in Escherichia coli in presence of DTT.

Experiment [2] concerns the target T3, Monoglyceride lipase (Homo sapiens) (UniProt Q99685).
T3 sequence (whole entry): T1 sequence (Q99685 whole entry)
In words: Inhibition of MAGL at 10^-8.5 M after 30 mins by liquid scintillation counter. The gist of the method:
(§1)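 Pure MAGL (105 ng, 20 μL) incubated 30 min at room temperature with inhibitor at 10−3 to 10−6 M or DMSO, then diluted 300-fold in Tris pH 8.0; after 15 min, aliquot assayed with [3H]-2-OG by standard protocol; same nominal post-dilution concentrations also assayed directly; percent of control, one-way ANOVA with Dunnett's test.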

Experiment [3] has as its system T4, Monoglyceride lipase (Homo sapiens), Q99685 [C242A].
T4 sequence (whole entry): T1 sequence (Q99685 whole entry) with C242A
In words: Inhibition of human MAGL C242A mutant expressed in Escherichia coli. In short, it runs like this: (§2)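 Homogenates of E. coli expressing wild-type or C201A, C208A, C242A or C208A/C242A mutant MAGL used as enzyme source in the [3H]-2-OG hydrolysis assay; n = 3 in duplicate.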

The target of experiment [4] is T5, Fatty-acid amide hydrolase 1 (Homo sapiens, UniProt O00519).
T5 sequence (O00519 whole entry): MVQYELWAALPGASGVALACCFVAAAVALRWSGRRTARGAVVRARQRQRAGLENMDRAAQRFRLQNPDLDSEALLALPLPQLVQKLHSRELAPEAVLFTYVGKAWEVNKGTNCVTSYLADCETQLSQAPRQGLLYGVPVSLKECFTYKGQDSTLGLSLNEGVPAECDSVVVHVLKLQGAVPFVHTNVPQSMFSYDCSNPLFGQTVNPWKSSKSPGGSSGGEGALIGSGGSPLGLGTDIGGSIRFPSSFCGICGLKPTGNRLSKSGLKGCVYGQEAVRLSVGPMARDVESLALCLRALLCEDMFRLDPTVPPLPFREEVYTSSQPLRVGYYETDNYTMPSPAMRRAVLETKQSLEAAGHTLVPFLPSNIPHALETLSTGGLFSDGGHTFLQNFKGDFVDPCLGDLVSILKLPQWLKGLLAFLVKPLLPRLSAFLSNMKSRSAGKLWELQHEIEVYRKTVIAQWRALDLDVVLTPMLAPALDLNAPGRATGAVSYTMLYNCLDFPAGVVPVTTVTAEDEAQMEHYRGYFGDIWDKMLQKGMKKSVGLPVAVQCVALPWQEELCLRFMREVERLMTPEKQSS
In words: Inhibition of human recombinant FAAH assessed as conversion of [3H]AEA to [3H]ethanolamine after 10 mins by liquid scintillation counter. The gist of the method:
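Human recombinant FAAH (6 ng protein, Tris-EDTA) with inhibitor in DMSO; [3H]AEA at 2 μM final, 10 min at 37 °C; stopped with ice-cold methanol–chloroform, [3H]ethanolamine in aqueous layer counted by liquid scintillation, buffer blanks subtracted; pIC50 from dose–response, mean ± SEM of three experiments in duplicate.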

Experiment [5] has as its target T6, Monoglyceride lipase (Mus musculus) (UniProt O35678).
T6 sequence (whole entry): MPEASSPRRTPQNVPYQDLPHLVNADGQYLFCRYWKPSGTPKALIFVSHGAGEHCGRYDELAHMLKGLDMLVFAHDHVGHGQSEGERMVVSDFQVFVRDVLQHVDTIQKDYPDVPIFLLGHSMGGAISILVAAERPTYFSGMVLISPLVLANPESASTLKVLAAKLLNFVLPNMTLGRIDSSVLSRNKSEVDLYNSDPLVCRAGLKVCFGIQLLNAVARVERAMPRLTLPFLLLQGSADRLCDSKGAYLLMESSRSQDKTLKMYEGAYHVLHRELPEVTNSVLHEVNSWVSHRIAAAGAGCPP
Nature of the experiment: Inhibition of MAGL in mouse B16 cells assessed as increase in 2-arachidonoylglycerol level at 10 uM after 8 hrs by isotope dilution HPLC-MS method. Type of experiment: cell-based. The gist of the method: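 Murine B16 melanoma cells (MEMα, 10% FBS, 37 °C, 5% CO2), 5 × 10^6 cells/condition seeded 12 h, then exposed 8 h to 10 μM inhibitor or 0.1% DMSO in 1% FBS medium; cells plus medium extracted with chloroform–methanol with d5-2-AG, silica SPE cleanup, 2-AG quantified by APCI-positive HPLC–MS isotope dilution, normalized to vehicle.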

Another experiment is filed under the species Homo sapiens. Nature of the experiment: Selectivity ratio of IC50 for human recombinant FAAH to IC50 for human recombinant MAGL.
Experiment [6] concerns the target T3, Monoglyceride lipase (Homo sapiens). In words: Irreversible inhibition of MAGL at 10^-8.5 M measured after 300 times dilution. In short, it runs like this: as §1
The subject of experiment [7] is T2, Monoglyceride lipase (Homo sapiens), Q99685 [C208A,C242A]. Nature of the experiment: Inhibition of human MAGL C208A/C242A mutant expressed in Escherichia coli. In short, it runs like this:
as §2

Substitutions are numbered along the chain they refer to. Calls of active or inactive are those of the source. No cut-off for these calls is given here.

Consider `CC(C)(C)c1ccc(CN2CCN(C(=S)Sc3ccc([N+](=O)[O-])cc3[N+](=O)[O-])CC2)cc1`, for which the 50% inhibitory concentration (IC50) at Monoglyceride lipase was 155 nM; in experiment [4], 1740 nM. Besides, the inhibition entry in experiment [1], in experiment [5] and in [6] was “Active” in each case. Also, the inhibition result in experiment [2], in experiment [3] and in experiment [7] was “inactive” each time. In addition, in the experiment listed under Homo sapiens, the Ratio IC50 was 11.
